In ChEMBL document CHEMBL3351670, “Discovery of Tröger's base analogues as selective inhibitors against human breast cancer cell line: design, synthesis and cytotoxic evaluation” (Eur J Med Chem, 2014) one finds IC50 data, which are given here for 30 molecules.

Holding throughout (type): functional, cell-based
The test system of one test is MDA-MB-231. The experiment in a line: Cytotoxicity against human MDA-MB-231 cells assessed as growth inhibition after 48 hrs by MTT assay. The note with it: MDA-MB-231, 48 h. In short, it runs like this:
(§1)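 MTT assay in triplicate. Cells were seeded at 10,000 cells/[…] per well in medium with 10% serum and allowed to adhere for 24 h in a humid 5% CO₂ chamber. After 48 h, MTT solution was added and cells were incubated 2 h more. Medium was then removed and DMSO added to dissolve the formazan. IC50 was taken as the concentration giving 50% growth inhibition.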

Another test deals with A549. In words: Cytotoxicity against human A549 cells assessed as growth inhibition after 48 hrs by MTT assay. The note with it: A549, 48 h. The method in brief:
as §1

For a further test, the system named is SK-N-SH. The experiment in a line: Cytotoxicity against human SK-N-SH cells assessed as growth inhibition after 48 hrs by MTT assay. In short, it runs like this:
as §1
Background: Tetrazolium dyes change colour on reduction, which living cells bring about.

Broadly, the IC50 is the midpoint of a concentration-inhibition curve. For `COc1ccc2c(c1)CN1CN2Cc2cc(OC)ccc21`, the IC50 in the test with MDA-MB-231, in the test with A549 and in the test on SK-N-SH was more than 100 µM each time.
For the molecule `COc1ccc2c(c1)CN1c3ccc(OC)cc3CN2C1N(C)C`, the IC50 in the test with MDA-MB-231, in the test on A549 and in the test with SK-N-SH was more than 100 µM in each case.
In the case of `COc1ccc2c(c1)CN1c3ccc(OC)cc3CN2C1N(C)c1ccc(C)cc1`, the values for the half-inhibitory concentration (IC50) with MDA-MB-231, in the test on A549 and with SK-N-SH were 10.7 µM, more than 100 µM and more than 100 µM, respectively.
Turning to `COc1cc2c(cc1OC)N1Cc3cc(OC)c(OC)cc3N(C2)C1N(C)C`, the figures for the IC50 in the test with MDA-MB-231, in the test with A549 and in the test on SK-N-SH were 78.1 µM, more than 100 µM and more than 100 µM, respectively.
In the case of `COc1cc2c(cc1OC)N1Cc3cc(OC)c(OC)cc3N(C2)C1N(C)c1ccccc1`, the IC50 with MDA-MB-231 is 86.8 µM; in the test on A549, more than 100 µM; in the test with SK-N-SH it was more than 100 µM.
`Cc1ccc2c(c1)CN1c3ccc(C)cc3CN2C1N(C)C`: the figures for the IC50 with MDA-MB-231, with A549 and in the test with SK-N-SH were 61.8 µM, more than 100 µM and more than 100 µM, respectively.
Turning to `Cc1ccc2c(c1)CN1c3ccc(C)cc3CN2C1N(C)c1ccccc1`, the results for the IC50 in the test on MDA-MB-231, in the test on A549 and in the test with SK-N-SH were 72.3 µM, more than 100 µM and more than 100 µM, respectively.
Turning to `CN(C)C1N2Cc3cc(Br)ccc3N1Cc1cc(Br)ccc12`, the IC50 in the test on MDA-MB-231, in the test with A549 and in the test with SK-N-SH was more than 100 µM in each case.
As for `CN(c1ccccc1)C1N2Cc3cc(Br)ccc3N1Cc1cc(Br)ccc12`, the 50% inhibitory concentration (IC50) with MDA-MB-231 is 14.3 µM; in the test with A549, more than 100 µM; in the test with SK-N-SH, more than 100 µM.
`Cc1ccc(N(C)C2N3Cc4cc(Br)ccc4N2Cc2cc(Br)ccc23)cc1`: the IC50 in the test on MDA-MB-231, in the test on A549 and in the test with SK-N-SH was more than 100 µM in each case.
Regarding `CC(C)c1ccc2c(c1)CN1c3ccc(C(C)C)cc3CN2C1N(C)C`, the IC50 in the test on MDA-MB-231 was 57.5 µM; with A549, more than 100 µM; in the test with SK-N-SH it was more than 100 µM.
As for `CN(C)C1N2Cc3ccccc3N1Cc1ccccc12`, the IC50 in the test on MDA-MB-231, in the test with A549 and in the test on SK-N-SH was more than 100 µM in each case.
As for `Cc1ccc2c(c1)CN1c3ccc(C)cc3CN2C1N1CCCCC1`, the IC50 in the test on MDA-MB-231 was 82.4 µM; in the test with A549, more than 100 µM; in the test on SK-N-SH, 12.2 µM.
For `Cc1ccc2c(c1)CN1c3ccc(C)cc3CN2C1N1CCOCC1`, in that order: more than 100 µM, more than 100 µM and more than 100 µM.
The matching figures for `Brc1ccc2c(c1)CN1c3ccc(Br)cc3CN2C1N1CCCCC1`: more than 100 µM, more than 100 µM and more than 100 µM.
For `Ic1ccc2c(c1)CN1c3ccc(I)cc3CN2C1N1CCOCC1`, in that order: more than 100 µM, more than 100 µM and more than 100 µM.
As to `Ic1ccc2c(c1)CN1c3ccc(I)cc3CN2C1N1CCCCC1`, the half-maximal inhibitory concentration (IC50) in the test on MDA-MB-231, in the test on A549 and with SK-N-SH was more than 100 µM in each case.
`c1cn(CCOc2ccc3c(c2)CN2CN3Cc3cc(OCCn4ccnc4)ccc32)cn1`: the IC50 in the test with MDA-MB-231 is 42.6 µM.
Same read-out and setting: next, `CN(C)C1N2Cc3cc(OCCn4ccnc4)ccc3N1Cc1cc(OCCn3ccnc3)ccc12`: more than 100 µM; `c1ncn(CCOc2ccc3c(c2)CN2CN3Cc3cc(OCCn4cncn4)ccc32)n1`: more than 100 µM.
Still for that read-out and setting: next, `CN(C)C1N2Cc3cc(OCCn4cncn4)ccc3N1Cc1cc(OCCn3cncn3)ccc12`: 40.4 µM.
On the same count and under the same terms, next, `c1cc2c(cc1OCCN1CCOCC1)CN1CN2Cc2cc(OCCN3CCOCC3)ccc21`: 4.29 µM; `CN(C)C1N2Cc3cc(OCCN4CCOCC4)ccc3N1Cc1cc(OCCN3CCOCC3)ccc12`: 4.79 µM; `CC(C)(C)OC(=O)N1CCN(CCOc2ccc3c(c2)CN2CN3Cc3cc(OCCN4CCN(C(=O)OC(C)(C)C)CC4)ccc32)CC1`: 5.15 µM.
As for `c1ccc(-n2nnnc2SCCOc2ccc3c(c2)CN2CN3Cc3cc(OCCSc4nnnn4-c4ccccc4)ccc32)cc1`, in the test with MDA-MB-231, the concentration for half-maximal inhibition (IC50) is more than 100 µM.
The same measure, in the same setting: then `c1ccc(CC2CCN(CCOc3ccc4c(c3)CN3CN4Cc4cc(OCCN5CCC(Cc6ccccc6)CC5)ccc43)CC2)cc1`, with 64.1 µM; and `COc1ccccc1N1CCN(CCOc2ccc3c(c2)CN2CN3Cc3cc(OCCN4CCN(c5ccccc5OC)CC4)ccc32)CC1`, with 5.8 µM; and `Fc1ccc(N2CCN(CCOc3ccc4c(c3)CN3CN4Cc4cc(OCCN5CCN(c6ccc(F)cc6)CC5)ccc43)CC2)cc1`, with 4.82 µM.
On the same count and under the same terms, next, `Clc1ccc(C(c2ccccc2)N2CCN(CCOc3ccc4c(c3)CN3CN4Cc4cc(OCCN5CCN(C(c6ccccc6)c6ccc(Cl)cc6)CC5)ccc43)CC2)cc1` (racemic): 57.9 µM.
`COc1cccc2c1C(=O)c1c(O)c3c(c(O)c1C2=O)C[C@@](O)(C(=O)CO)C[C@@H]3O[C@H]1C[C@H](N)[C@H](O)[C@H](C)O1` [DOXORUBICIN]: the IC50 turned out to be 5.96 µM in the test with MDA-MB-231, 8.05 µM with A549 and 8.5 µM with SK-N-SH.
